According to publication PMC5767125 (Journal of medicinal chemistry, 2017):

Key:
[1] = molecular target: D3R (Homo sapiens, UniProt P35462); assay: Inhibition of forskolin-dependent stimulation of adenylyl cyclase; format: cell-based; conditions: compound at 10x the Ki value; efficacy relative to full agonist Quinpirole
Summary of the method: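 Test compound at 10x its Ki, assessed for inhibiting forskolin-dependent adenylyl cyclase stimulation. Output is mean percent efficacy ± SEM relative to the full agonist quinpirole.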

[2] = molecular target: 5-HT2A receptor (Homo sapiens, UniProt P28223); assay: 5-HT2A receptor binding; conditions: data not shown; comparable to those at 5-HT1AR
[3] = molecular target: T1, 5-HT2c receptor (Homo sapiens, UniProt P28335); assay: 5-HT2c receptor binding; conditions: data not shown; comparable to those at 5-HT1AR
T1 sequence (P28335 33-458): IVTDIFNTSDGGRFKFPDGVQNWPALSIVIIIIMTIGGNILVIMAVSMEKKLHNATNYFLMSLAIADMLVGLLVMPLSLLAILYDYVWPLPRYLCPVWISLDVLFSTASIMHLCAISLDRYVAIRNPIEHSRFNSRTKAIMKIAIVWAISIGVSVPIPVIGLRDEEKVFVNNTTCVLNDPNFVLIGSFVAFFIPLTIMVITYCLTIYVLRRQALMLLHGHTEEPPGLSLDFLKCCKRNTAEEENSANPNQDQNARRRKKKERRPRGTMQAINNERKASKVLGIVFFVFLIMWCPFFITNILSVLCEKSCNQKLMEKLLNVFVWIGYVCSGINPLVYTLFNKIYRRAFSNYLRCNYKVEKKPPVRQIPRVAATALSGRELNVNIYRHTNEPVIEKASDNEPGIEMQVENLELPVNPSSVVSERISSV

Chain of D3R (P35462 whole entry): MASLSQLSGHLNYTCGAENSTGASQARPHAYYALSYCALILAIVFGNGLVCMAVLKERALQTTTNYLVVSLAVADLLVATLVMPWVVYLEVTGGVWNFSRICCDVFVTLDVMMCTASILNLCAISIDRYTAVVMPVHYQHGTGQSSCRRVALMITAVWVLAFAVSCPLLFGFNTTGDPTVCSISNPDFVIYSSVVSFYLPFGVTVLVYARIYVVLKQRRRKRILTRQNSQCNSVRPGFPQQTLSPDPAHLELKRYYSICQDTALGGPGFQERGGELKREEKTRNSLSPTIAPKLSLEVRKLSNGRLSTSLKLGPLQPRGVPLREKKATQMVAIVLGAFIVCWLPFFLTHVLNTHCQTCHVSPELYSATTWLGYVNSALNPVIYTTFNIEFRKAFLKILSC
Chain of 5-HT2A receptor (P28223 whole entry): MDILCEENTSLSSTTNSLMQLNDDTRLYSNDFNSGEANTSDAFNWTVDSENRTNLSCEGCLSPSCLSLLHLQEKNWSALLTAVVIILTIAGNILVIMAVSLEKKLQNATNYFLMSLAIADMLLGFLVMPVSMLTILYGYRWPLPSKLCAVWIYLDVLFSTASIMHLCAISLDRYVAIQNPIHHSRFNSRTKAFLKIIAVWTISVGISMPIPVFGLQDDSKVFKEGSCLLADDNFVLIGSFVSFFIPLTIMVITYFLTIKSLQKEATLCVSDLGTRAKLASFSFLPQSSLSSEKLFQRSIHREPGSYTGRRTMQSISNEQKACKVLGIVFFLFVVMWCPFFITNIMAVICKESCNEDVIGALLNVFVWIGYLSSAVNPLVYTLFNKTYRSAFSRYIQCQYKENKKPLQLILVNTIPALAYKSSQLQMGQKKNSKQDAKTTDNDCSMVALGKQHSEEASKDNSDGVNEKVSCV

Row | Compound | functional activity, adenylyl cyclase assay [1] | binding affinity at 5-HT2A receptor [2] | binding affinity at 5-HT2c receptor [3]
1 | COc1ccccc1N1CCC2(CCN(CCCSc3nnc(-c4ccccc4)n3C)CC2)C1 [Compound 14] | low activity | low binding affinities | low binding affinities
2 | COc1ccccc1N1CCC2(CCN(CCCSc3nnc(-c4ccccc4)n3C)CC2)CC1 [Compound 15a] | partial agonist | low binding affinities | low binding affinities
3 | Cn1c(SCCCN2CCC3(CC2)CCN(c2ccc(F)cc2)CC3)nnc1-c1ccccc1 [Compound 15c] | low activity | low binding affinities | low binding affinities
